The values below come from ChEMBL document CHEMBL3272166, “Quantitative structure-activity relationships in centrally acting imidazolidines structurally related to clonidine” (J Med Chem, 1977).

Series [1] can be described thus: Apparent partition coefficient, log P in octanol and 0.1 M phosphate buffer at pH 7.4. Format: physicochemical. As to conditions: octanol/0.1 M phosphate buffer.
In series [2] the test system is Rattus norvegicus. Briefly: Hypotensive activity in iv dosed anesthetized normotensive Wistar rat assessed as maximal decrease in mean arterial pressure. Format: functional, Artery. As to conditions: for ED30: Rattus norvegicus, Wistar, Artery, iv. A digest of the protocol:
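Male Wistar rats (190-220 g) anaesthetised with pentobarbitone sodium 75 mg/kg ip, kept at 37 ± 1 °C, ventilated and heparinised. Carotid arterial pressure recorded; animals outside 100–150 mmHg after ~20 min equilibration discarded. Graded iv doses in saline, with randomised agents and doses and one rat per experiment. Log-dose–response curves of maximal fall in mean pressure gave the dose (μmol/kg) for a 30% decrease (ED30).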

Series [3] concerns Rattus norvegicus. Put plainly: Hypotensive activity in iv dosed anesthetized normotensive Wistar rat assessed as maximal decrease in mean arterial pressure measured per gram of brain tissue. Format: functional, Artery.
Series [4] concerns Rattus norvegicus. Briefly: Hypotensive activity in iv dosed anesthetized normotensive Wistar rat assessed as 30% decrease in mean arterial pressure. As to conditions: Artery.

Each structure is given as a SMILES string.

On to `Cl.c1ccc(NC2=NCCN2)cc1`, for which the logD (in general, the decadic logarithm of the distribution of all forms, ionised or not, between an organic phase and buffer at a given pH) in series [1] is -1.92. In addition, in the series on Rattus norvegicus [2], the “log(1/ED30)” value is listed as -2.1 and the ED30 was 25 mg/kg. For the same compound, the “log(1/ED30)” value in the series on Rattus norvegicus [3] is reported as -0.42.
As for `Cl.Clc1cccc(Br)c1N=C1NCCN1`, the logD in series [1] came to 0.87. The entries for the “log(1/ED30)” value in the series with Rattus norvegicus [2] and in the series on Rattus norvegicus [3] were 2.22 and 1.72, respectively. Further, the ED30 in the series on Rattus norvegicus [4] worked out at 0.0029 mg/kg.
Turning to `Brc1cccc(Br)c1N=C1NCCN1.Cl`, the logD in series [1] came out at 1.21. In the series on Rattus norvegicus [2], the “log(1/ED30)” value is listed as 2.04 and the ED30 came out at 0.0055 mg/kg. In the series on Rattus norvegicus [3], the “log(1/ED30)” value amounted to 1.4.
Take `Cl.Fc1cccc(Cl)c1N=C1NCCN1`: in series [1], the logD was determined as 0.52. In the series on Rattus norvegicus [2], the “log(1/ED30)” value came out at 1.47 and the ED30 was determined as 0.0125 mg/kg. In addition, the “log(1/ED30)” value in the series with Rattus norvegicus [3] is listed as 1.13.
For the compound `Cl.Clc1cc(Cl)c(N=C2NCCN2)c(Cl)c1`, in the series on Rattus norvegicus [2], the ED30 was 0.021 mg/kg.
As for `Cl.Clc1cccc(N=C2NCCN2)c1Cl`, the logD in series [1] was determined as 0.57. Besides, in the series on Rattus norvegicus [2], the “log(1/ED30)” value was determined as 1.37 and the ED30 is 0.013 mg/kg. Also, the “log(1/ED30)” value with Rattus norvegicus [3] was 1.13.
Taken in the same sequence, the figures for `Cc1cc(Cl)c(N=C2NCCN2)c(Cl)c1.Cl` were 0.73, 1.22, 0.021 mg/kg and 0.87.
As to `Cc1cccc(Cl)c1N=C1NCCN1.Cl`, the logD in series [1] was -0.57. Also, the “log(1/ED30)” value in the series on Rattus norvegicus [2] was found to be 1.12; in the series with Rattus norvegicus [3], 1.57. In addition, the ED30 in the series on Rattus norvegicus [2] came to 0.019 mg/kg.
For the compound `Cl.Clc1cc(Br)cc(Cl)c1N=C1NCCN1`, the logD in series [1] was 1.97. Further, in the series on Rattus norvegicus [2], the “log(1/ED30)” value is on record as 1.03 and the ED30 worked out at 0.06 mg/kg.
`Cc1cccc(C)c1N=C1NCCN1.Cl`: the logD in series [1] is -1.54. Further, in the series with Rattus norvegicus [2], the “log(1/ED30)” value came out at 0.85 and the ED30 is 0.032 mg/kg. Further, the “log(1/ED30)” value with Rattus norvegicus [3] is 2.14.
Taken in the same sequence, the figures for `Cl.Clc1ccc(N=C2NCCN2)c(Cl)c1` were 0.29, 0.68, 0.061 mg/kg and 0.58.
Taken in the same sequence, the figures for `Cc1ccc(N=C2NCCN2)c(Cl)c1.Cl` were -0.48, 0.68, 0.053 mg/kg and 1.07.
Regarding `Cc1cc(Cl)cc(Cl)c1N=C1NCCN1.Cl`, the logD in series [1] was 0.47. Moreover, the entries for the “log(1/ED30)” value with Rattus norvegicus [2] and with Rattus norvegicus [3] were 0.57 and 0.4, respectively. For the same compound, the ED30 in the series with Rattus norvegicus [2] came out at 0.079 mg/kg.
Consider `Cc1cc(C)c(N=C2NCCN2)c(Cl)c1.Cl`, for which the logD in series [1] is -0.36. In the series with Rattus norvegicus [2], the “log(1/ED30)” value came to 0.52 and the ED30 is 0.08 mg/kg. Moreover, in the series on Rattus norvegicus [3], the “log(1/ED30)” value worked out at 0.83.
Taken in the same sequence, the figures for `Cl.Clc1ccc(Cl)c(N=C2NCCN2)c1` were 0.65, 0.32, 0.15 mg/kg and 0.03.
As for `Brc1cc(Br)c(N=C2NCCN2)c(Br)c1.Cl`, in series [1], the logD was determined as 2.24. Moreover, in the series with Rattus norvegicus [2], the “log(1/ED30)” value worked out at 0.28 and the ED30 came out at 0.58 mg/kg. Moreover, the “log(1/ED30)” value in the series with Rattus norvegicus [3] was -0.65.
Taken in the same sequence, the figures for `Cl.Clc1ccccc1N=C1NCCN1` were -0.67, 0.15, 0.17 mg/kg and 0.67.
Taken in the same sequence, the figures for `Cc1cc(Cl)cc(C)c1N=C1NCCN1.Cl` were -0.62, 0.04, 0.24 mg/kg and 0.54.
With `Cc1cc(Cl)ccc1N=C1NCCN1.Cl`, the logD in series [1] is -1.06. In addition, in the series with Rattus norvegicus [2], the “log(1/ED30)” value is -0.05 and the ED30 came to 0.275 mg/kg. In the series with Rattus norvegicus [3], the “log(1/ED30)” value came to 0.8.
The like results for `Cc1cc(C)c(N=C2NCCN2)c(C)c1.Cl` were, in that order, -1.28, -0.07, 0.28 mg/kg and 0.98.
The like results for `Cl.Fc1cccc(F)c1N=C1NCCN1` were, in that order, -0.16, -0.29, 0.6 mg/kg and -0.22.
Taken in the same sequence, the figures for `Cl.O=[N+]([O-])c1cc(Cl)c(N=C2NCCN2)c(Cl)c1` were 1.92, -0.34, 4.5 mg/kg and -1.68.
In the case of `Cc1cc(Br)cc(C)c1N=C1NCCN1.Cl`, the logD in series [1] was -0.28. In addition, in the series on Rattus norvegicus [2], the “log(1/ED30)” value is listed as -0.36 and the ED30 is 0.7 mg/kg. Besides, the “log(1/ED30)” value in the series with Rattus norvegicus [3] is -0.1.
Taken in the same sequence, the figures for `Cc1ccc(N=C2NCCN2)c(C)c1.Cl` were -1.66, -0.56, 0.81 mg/kg and 0.86.
With `Cc1ccccc1N=C1NCCN1.Cl`, the logD in series [1] was -1.82. Moreover, in the series on Rattus norvegicus [2], the “log(1/ED30)” value is given as -0.67 and the ED30 worked out at 0.99 mg/kg. Besides, the “log(1/ED30)” value with Rattus norvegicus [3] amounted to 0.91.
Taken in the same sequence, the figures for `COc1cc(Cl)c(N=C2NCCN2)c(Cl)c1.Cl` were 0.15, -0.78, 2 mg/kg and -0.82.
In the case of `Cl.Clc1cccc(Cl)c1NC1=NCCN1` [CLONIDINE HYDROCHLORIDE], the “log(1/ED30)” value is 2.14 in the series with Rattus norvegicus [2] and 1.78 in the series with Rattus norvegicus [3]. The ED30 with Rattus norvegicus [4] is 0.0027 mg/kg.
